Assay: Toxicity liver stage against HepG2, at 10uM
Format: cell-based
Set-up: test concentration 10 uM, cell line HepG2-A16-CD81EGFP
Conditions: human, HepG2-A16-CD81EGFP cells; read-out: INHIBITION
How it was run: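 Uninfected HepG2-A16-CD81EGFP cells, 3 × 10^3 per well, 1536-well, plated on prespotted compound at 10 μM final, parasite-free screening media added to match infected plates; puromycin 10 μM positive, DMSO 0.5% negative; run in parallel with 48 h PbLuc assay at 37 °C, 5% CO2; viability by CellTiter-Glo luminescence, normalized to controls.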

Going from `O=C(NCC1CC1)[C@@H]1C[C@@H]2CCN(Cc3ccoc3)C[C@@H]2O1` to `CN(C)C(=O)COCc1nnc2n1CCN(Cc1ccoc1)C2`, the cytotoxicity at 10 µM rises from -2.65% to 8.49%.

First: Cc1ccc(OC2(C(=O)O)CCN(C/C=C/c3ccco3)CC2)cn1
Second: N#Cc1cccc(CNC(=O)Nc2cccnc2N2CCCC2)c1
The cytotoxicity at 10 µM of the first is higher: -1.64% for the first, -15.5% for the second.

First: Cn1ccnc1CN1CCN(CC(O)c2ccco2)CC1 (stereo unspecified)
Second: O=S(=O)(c1ccc(Cl)s1)N1CCN(Cc2nc(-c3ccco3)cs2)CC1
The cytotoxicity at 10 µM of the first is lower: 2.38% for the first, 47.6% for the second.

Going from `Cc1cccnc1CC(C)NC1Cc2ccccc2C1` (stereo unspecified) to `Cc1cccc(NC(=O)[C@@H]2CCCN2Cc2cnc3ccccn23)n1`, the cytotoxicity at 10 µM falls from 4.69% to -7.22%.

First: Cc1cccc(CN2CCN(Cc3ccccc3)CC(O)C2)n1 (stereo unspecified)
Second: COCCN1CCC2(C1)c1ccccc1S(=O)(=O)N2Cc1ccccc1 (stereo unspecified)
The cytotoxicity at 10 µM of the first is lower: -8.42% for the first, 10.5% for the second.

Going from `CN(C)CCNC(=O)[C@H]1C[C@H]2CN(C(=O)NC3CCCC3)C[C@@H]1O2` to `CN(C)CCN(C)C[C@@H]1CN(C(=O)NC2CCCC2)C[C@@H]1CO`, the cytotoxicity at 10 µM rises from -4.2% to 1.35%.

Going from `Cc1ccc(CN(CCCn2ccnc2)Cc2ccccc2O)s1` to `CCN(CCCc1ccccc1)CC1(C)Cc2c(N)nc(N)nc2O1` (stereo unspecified), the cytotoxicity at 10 µM rises from -14.6% to 0.822%.

Compared with `COCC(=O)N1CC[C@@H](N2CCN(C)CC2)[C@@H]1Cc1ccccc1`, `COCC(=O)N1CCCN(Cc2cc(O)c3ccccc3n2)CC1` is higher in cytotoxicity at 10 µM: -66.1% for the first, 4.02% for the second.

Going from `O=C(c1ccnnc1)N1CC2(CCN(c3ncccn3)C2)C1` to `O=C(C1CCOCC1)N1CCOCC(Cc2ncccn2)C1` (stereo unspecified), the cytotoxicity at 10 µM falls from 5.62% to 1.38%.

First: CC(C)NC(=O)[C@H]1C[C@H]2CN(C(=O)NCc3ccccc3)C[C@@H]1O2
Second: CNC(=O)CN1C(=O)CCC12CCCN(CCc1ccccc1)C2 (stereo unspecified)
The cytotoxicity at 10 µM of the first is higher: 5.5% for the first, 1.35% for the second.

Compared with `CNC(=O)C(C)(C)N1CCC[C@H]1C(=O)NC1CCCC1`, `CCOc1ncccc1NC(=O)NC1CCN(C(C)=O)CC1` is lower in cytotoxicity at 10 µM: -3.01% for the first, -6.47% for the second.

Going from `Cc1nc(N)c2ccc(C3CCCN3)nc2n1` (stereo unspecified) to `Cc1nn2c(N3CCC(O)C3)cc(-c3ccccc3)nc2c1C` (stereo unspecified), the cytotoxicity at 10 µM falls from 3.67% to -11.5%.

Going from `O=C([C@H]1C[C@H]2OCC[C@H]2N(C(=O)c2ccccn2)C1)N1CCCCO1` to `O=C(C[C@@H]1COC[C@H]2CN(C3CCOCC3)C[C@@H]12)Nc1cnccn1`, the cytotoxicity at 10 µM falls from 13.1% to 12%.

First: c1cncc(-c2cccc(-c3ccn(CCN4CCCCC4)n3)c2)c1
Second: O=c1cc(N2CCCC2)cnn1CCc1cccc(F)c1
The cytotoxicity at 10 µM of the first is higher: 2.54% for the first, -12.8% for the second.

Compared with `CC(C)n1cnnc1CN(C)Cc1cnc(-c2ccccn2)nc1`, `Oc1cc(-c2ccccn2)nc(C2CCN(Cc3ccncc3)CC2)n1` is lower in cytotoxicity at 10 µM: 11.9% for the first, -7.56% for the second.

Going from `COCC(=O)N1CCCCC1c1nc(CN(C)C(C)=O)cc(N(C)C)n1` (stereo unspecified) to `COCC(=O)N1C[C@H]2CNC[C@@]2(C(=O)NCc2nc(C)cc(C)n2)C1`, the cytotoxicity at 10 µM rises from 3.37% to 14.7%.

First: O=C(NCc1cccs1)c1nc2c(o1)CN(C(=O)c1cccnc1)C2
Second: Cc1cnn(CC2CCCN2C(=O)c2cc(O)nc3ccccc23)c1 (stereo unspecified)
The cytotoxicity at 10 µM of the first is higher: -6.04% for the first, -6.5% for the second.

First: CCC1=N[C@@]2(CC[C@@H]3CN(CC)C[C@@H]32)C(=O)N1C
Second: CCN1C[C@H]2[C@@H](C1)N(S(=O)(=O)c1ccccc1)CC[C@H]2OC
The cytotoxicity at 10 µM of the first is lower: -102% for the first, -75.3% for the second.

Compared with `COc1c(C)cnc(CSc2nnc(C)s2)c1C`, `COc1c(C2CCCN2C(=O)c2cncnc2C)c(C)nn1C` (stereo unspecified) is lower in cytotoxicity at 10 µM: -4.66% for the first, -6.19% for the second.

Compared with `CSC(C)(C)CNC(=O)NCCC1CCN(C)CC1`, `CSC(C)C(=O)N1CCN(CCO)CC1` (stereo unspecified) is lower in cytotoxicity at 10 µM: 22.3% for the first, -6.69% for the second.

Compared with `Cc1c(NC(=O)NCC(C)N2CCOCC2)cccc1OC(F)F` (stereo unspecified), `Cc1cccc(C(C)CNC(=O)N2CCC3(C2)OCCO3)c1` (stereo unspecified) is higher in cytotoxicity at 10 µM: -2.88% for the first, 16.1% for the second.

Going from `Cc1c(Cl)c(C(F)(F)F)nn1C(C)C(=O)NN1CCN(C)CC1` (stereo unspecified) to `O=C(NC1CC1)c1cc(C(F)(F)F)cc(C(F)(F)F)n1`, the cytotoxicity at 10 µM rises from -7.85% to 6%.

First: Cn1cc(CNC2CCCN(Cc3noc(C4CC4)n3)C2)cn1 (stereo unspecified)
Second: CCn1cc(C(=O)N2CCCC(c3noc(C)n3)C2)cn1 (stereo unspecified)
The cytotoxicity at 10 µM of the first is lower: -9.52% for the first, 2.17% for the second.

First: CCC(=O)N1CCN(C(=O)NCCOc2ccc3c(c2)CCC3)CC1
Second: CC(CCSc1ccccc1)N1CCCN(C(N)=O)CC1 (stereo unspecified)
The cytotoxicity at 10 µM of the first is higher: -7.57% for the first, -10.7% for the second.

Compared with `Cc1ccc(NC(=O)NCC(c2cnn(C)c2)N(C)C)c(C)c1` (stereo unspecified), `COc1ccc(C)cc1CN(C)CC(=O)NC1(C)CCS(=O)(=O)C1` (stereo unspecified) is higher in cytotoxicity at 10 µM: -0.538% for the first, 1.28% for the second.

First: CC(C)n1cc(-c2nc3cc(S(=O)(=O)N4CCCC4)ccc3n2C)cn1
Second: Cc1cccc(S(=O)(=O)N2CCCc3c(c(=O)n(C)n3C)C2)c1
The cytotoxicity at 10 µM of the first is higher: 1.12% for the first, -2.08% for the second.

Going from `Cn1ncc2c(NCC3CCCN3c3cccnn3)ncnc21` (stereo unspecified) to `Cc1nnc([C@@]23CCO[C@@H]2CCN(S(=O)(=O)c2cccnc2)C3)o1`, the cytotoxicity at 10 µM falls from -11.9% to -103%.

First: CN(CC(=O)N1CCCC1Cn1cccn1)C1CC1 (stereo unspecified)
Second: CCN1CCC(NC(=O)CN2CCCC2Cn2cccn2)CC1 (stereo unspecified)
The cytotoxicity at 10 µM of the first is lower: -9.39% for the first, 1.98% for the second.

First: O=C(N[C@@H]1CN(Cc2ccc3cc[nH]c3c2)C[C@H]1O)c1cnccn1
Second: CCCC(=O)N(C)Cc1nc(N2CCCC2)ncc1-c1ccncc1
The cytotoxicity at 10 µM of the first is lower: -8.22% for the first, 9.76% for the second.

Going from `CCC(O)c1nc2c([nH]1)CC(C)(C)CNC2=O` (stereo unspecified) to `CN(C)c1nc2c(c(N3CCC4(CC3)CNC(=O)C4)n1)CCCC2`, the cytotoxicity at 10 µM falls from 9.55% to 0.995%.

Compared with `c1ncn(Cc2cn3c(n2)CN(CC2CCCCC2)CC3)n1`, `CC(C)c1noc(CN(CCC2CCCCC2)CC(N)=O)n1` is higher in cytotoxicity at 10 µM: -123% for the first, 2.94% for the second.

Compared with `CC(C(=O)NCc1ccnc(N2CCCC2)c1)n1cccn1` (stereo unspecified), `CC(C)NC(=O)NCc1ccc(C(=O)NC(C)Cn2cccn2)cc1` (stereo unspecified) is lower in cytotoxicity at 10 µM: 0.309% for the first, -1.46% for the second.

First: Cc1cnn(CC(C)NCC(=O)NC2CCOCC2)c1 (stereo unspecified)
Second: Cc1cc(NC(=O)CNC2CCc3ncnn3C2)no1 (stereo unspecified)
The cytotoxicity at 10 µM of the first is higher: 15.6% for the first, -6.73% for the second.

First: O=C(CC1COCCN1)NCCc1nc(-c2ccccn2)no1 (stereo unspecified)
Second: O=C(NCc1ccnc(OCC(F)(F)F)c1)NCC1COCCO1 (stereo unspecified)
The cytotoxicity at 10 µM of the first is lower: -0.849% for the first, 1.81% for the second.

Going from `Cc1ccc(CN(C)CC2(O)CCCN(C)C2)o1` (stereo unspecified) to `COc1ccc(CN2CCC3(CCCN(C)C3=O)C2)c(Cl)c1OC` (stereo unspecified), the cytotoxicity at 10 µM rises from -8.08% to -1.24%.

Going from `CC(NC(=O)Nc1ccc(S(C)(=O)=O)cc1)c1ccc2c(c1)CC(=O)N2` (stereo unspecified) to `COc1c(CNC(c2ccc(F)cc2)c2nccn2C)c(C)nn1C` (stereo unspecified), the cytotoxicity at 10 µM falls from 0.0793% to -12.7%.

Compared with `COc1cc(C2CC(=O)NCc3nc4sccn4c32)cc(OC)c1O` (stereo unspecified), `COc1ccccc1OCCn1c(C)c(C)oc1=O` is lower in cytotoxicity at 10 µM: -0.966% for the first, -3.05% for the second.

Going from `Cn1ccnc1CN1CCC2(COCCN(S(=O)(=O)C3CC3)C2)C1` (stereo unspecified) to `CCCn1nccc1-c1nccnc1CC1CCN(C(C)=O)CC1`, the cytotoxicity at 10 µM falls from 12.7% to -6.15%.

Compared with `COc1ccc(C(=O)N2CCC(Nc3ccc(C)nn3)CC2)c(F)c1`, `Cc1n[nH]cc1CNC1CCN(c2ccc(F)cc2)CC1` is lower in cytotoxicity at 10 µM: 1.15% for the first, -54% for the second.

First: CNc1cc(C)nc(C2CN(Cc3cc[nH]n3)CCO2)c1 (stereo unspecified)
Second: CCOC(=O)Cn1nnnc1-c1ccccc1
The cytotoxicity at 10 µM of the first is lower: -9.09% for the first, 0.363% for the second.

`CN(Cc1nc(C(C)(C)C)no1)C1CCS(=O)(=O)C1` (stereo unspecified) gave a cytotoxicity at 10 µM of 15.2%.

Source: ChEMBL document CHEMBL4513216, “Probing the Open Global Health Chemical Diversity Library for Multistage-Active Starting Points for Next-Generation Antimalarials” (ACS Infect Dis, 2020)
